# Reference: ChEMBL document CHEMBL2331240, “Focused library development of 2-phenylacrylamides as broad spectrum cytotoxic agents” (2013)
# The source made the active and inactive calls. The rule behind the calls is not given here.
# Key:
# SMA = test: Cytotoxicity against mouse SMA cells assessed as growth inhibition at 25 uM measured after 72 hrs by MTT assay
# NCI-H460 = test: Cytotoxicity against human H460 cells assessed as growth inhibition at 25 uM measured after 72 hrs by MTT assay; assay type: functional, cell-based
# Procedure, shortened: (§1)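 Log-phase cells were plated in duplicate at 2500–4000 cells/well in DMEM with 10% FBS, glutamine and antibiotics, at 37 °C under 5% CO2. Drug was added 24 h after plating from a 40 mM DMSO stock, to a final 25 μM. After 72 h exposure, MTT was read at 540 nm and % growth inhibition was calculated, with 100% meaning total growth inhibition.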
# SW480 [1] = test: Cytotoxicity against human SW480 cells assessed as growth inhibition at 25 uM measured after 72 hrs by MTT assay; assay type: functional; details: for inhibition of growth at 25 µM: SW480, 72 h, read-out: GI
# Procedure, shortened: as §1
# A-431 [2] = test: Cytotoxicity against human A431 cells assessed as growth inhibition at 25 uM measured after 72 hrs by MTT assay; assay type: functional, cell-based
# Procedure, shortened: as §1
# SJ-G2 = test: Cytotoxicity against human SJ-G2 cells assessed as growth inhibition at 25 uM measured after 72 hrs by MTT assay; assay type: functional, cell-based
# Procedure, shortened: as §1
# DU-145 [3] = test: Cytotoxicity against human DU145 cells assessed as growth inhibition at 25 uM measured after 72 hrs by MTT assay; assay type: functional, cell-based
# Procedure, shortened: as §1
# HT-29 [4] = test: Cytotoxicity against human HT-29 cells assessed as growth inhibition at 25 uM measured after 72 hrs by MTT assay; assay type: functional, cell-based
# Procedure, shortened: as §1
# MIA = test: (§2) Cytotoxicity against human MIA cells assessed as growth inhibition at 25 uM measured after 72 hrs by MTT assay; assay type: functional
# Procedure, shortened: as §1
# MCF7 [5] = test: Cytotoxicity against human MCF7 cells assessed as growth inhibition at 25 uM measured after 72 hrs by MTT assay; assay type: functional; details: for inhibition of growth at 25 µM: MCF7, 72 h, read-out: GI
# Procedure, shortened: as §1
# A2780 [6] = test: Cytotoxicity against human A2780 cells assessed as growth inhibition at 25 uM measured after 72 hrs by MTT assay; assay type: functional
# Procedure, shortened: as §1
# [7] = (§3) Cytotoxicity against human BE(2)-C cells assessed as growth inhibition at 25 uM measured after 72 hrs by MTT assay; assay type: functional; details: read-out: GI
# Procedure, shortened: as §1
# HT-29 [8] = test: Cytotoxicity against human HT-29 cells assessed as growth inhibition at 100 uM measured after 72 hrs by MTT assay; assay type: functional; details: HT-29, 72 h, read-out: GI
# A-431 [9] = test: Cytotoxicity against human A431 cells assessed as growth inhibition at 100 uM measured after 72 hrs by MTT assay; assay type: functional; details: A-431, 72 h, read-out: GI
# MCF7 [10] = test: Cytotoxicity against human MCF7 cells assessed as growth inhibition at 100 uM measured after 72 hrs by MTT assay; assay type: functional; details: MCF7, 72 h, read-out: GI
# [11] = Cytotoxicity against human BE(2)-C cells assessed as growth inhibition measured after 72 hrs by MTT assay; assay type: functional
# Procedure, shortened: (§4)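 Cells in log phase were seeded in duplicate at 2500–4000 cells/well in supplemented DMEM (37 °C, 5% CO2). Drug from a 40 mM DMSO stock was added on day 0, 24 h post-plating. Read-out was MTT absorbance at 540 nm after 72 h.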
# [12] = Cytotoxicity against human MIA cells assessed as growth inhibition at 100 uM measured after 72 hrs by MTT assay; assay type: functional; details: read-out: GI
# [13] = Cytotoxicity against human SJ-G2 cells assessed as growth inhibition measured after 72 hrs by MTT assay; assay type: functional; details: SJ-G2, 72 h
# Procedure, shortened: as §4
# [14] = Cytotoxicity against human SJ-G2 cells assessed as growth inhibition at 100 uM measured after 72 hrs by MTT assay; assay type: functional; details: SJ-G2, 72 h, read-out: GI
# HT-29 [15] = test: Cytotoxicity against human HT-29 cells assessed as growth inhibition measured after 72 hrs by MTT assay; assay type: functional; details: HT-29, 72 h
# Procedure, shortened: as §4
# [16] = Cytotoxicity against human H460 cells assessed as growth inhibition measured after 72 hrs by MTT assay; assay type: functional; details: NCI-H460, 72 h
# Procedure, shortened: as §4
# [17] = Cytotoxicity against human H460 cells assessed as growth inhibition at 100 uM measured after 72 hrs by MTT assay; assay type: functional; details: NCI-H460, 72 h, read-out: GI
# DU-145 [18] = test: Cytotoxicity against human DU145 cells assessed as growth inhibition at 100 uM measured after 72 hrs by MTT assay; assay type: functional; details: DU-145, 72 h, read-out: GI
# SW480 [19] = test: Cytotoxicity against human SW480 cells assessed as growth inhibition at 100 uM measured after 72 hrs by MTT assay; assay type: functional; details: SW480, 72 h, read-out: GI
# [20] = Cytotoxicity against mouse SMA cells assessed as growth inhibition measured after 72 hrs by MTT assay
# [21] = Cytotoxicity against human MIA cells assessed as growth inhibition measured after 72 hrs by MTT assay; assay type: functional
# Procedure, shortened: as §4
# DU-145 [22] = test: Cytotoxicity against human DU145 cells assessed as growth inhibition measured after 72 hrs by MTT assay; assay type: functional; details: DU-145, 72 h
# Procedure, shortened: as §4
# A2780 [23] = test: Cytotoxicity against human A2780 cells assessed as growth inhibition at 100 uM measured after 72 hrs by MTT assay; assay type: functional; details: A2780, 72 h, read-out: GI
# MCF7 [24] = test: Cytotoxicity against human MCF7 cells assessed as growth inhibition measured after 72 hrs by MTT assay; assay type: functional; details: MCF7, 72 h
# Procedure, shortened: as §4
# [25] = Cytotoxicity against mouse SMA cells assessed as growth inhibition at 100 uM measured after 72 hrs by MTT assay; details: read-out: GI
# A-431 [26] = test: Cytotoxicity against human A431 cells assessed as growth inhibition measured after 72 hrs by MTT assay; assay type: functional; details: A-431, 72 h
# Procedure, shortened: as §4
# [27] = Cytotoxicity against human BE(2)-C cells assessed as growth inhibition at 100 uM measured after 72 hrs by MTT assay; assay type: functional; details: read-out: GI
# SW480 [28] = test: Cytotoxicity against human SW480 cells assessed as growth inhibition measured after 72 hrs by MTT assay; assay type: functional; details: SW480, 72 h
# Procedure, shortened: as §4
# A2780 [29] = test: Cytotoxicity against human A2780 cells assessed as growth inhibition measured after 72 hrs by MTT assay; assay type: functional; details: A2780, 72 h
# Procedure, shortened: as §4
# BE(2)-C = test: as §3; assay type: functional
# Procedure, shortened: as §1
# [30] = as §2; assay type: functional; details: read-out: GI
# Procedure, shortened: as §1
smiles,measurement,setting,value
N#C/C(=C\c1c[nH]c2ccccc12)C(=O)c1ccc[nH]1,growth inhibition (GI),SMA,inactive
same,growth inhibition (GI),NCI-H460,inactive
same,inhibition of growth at 25 µM,SW480 [1],43%
same,growth inhibition (GI),A-431 [2],inactive
same,growth inhibition (GI),SJ-G2,inactive
same,growth inhibition (GI),DU-145 [3],inactive
same,growth inhibition (GI),HT-29 [4],inactive
same,growth inhibition (GI),MIA,inactive
same,inhibition of growth at 25 µM,MCF7 [5],56%
same,growth inhibition (GI),A2780 [6],inactive
same,inhibition of growth at 25 µM,[7],49%
N#C/C(=C\c1ccc(Cl)cc1)C(=O)c1ccc[nH]1,inhibition of growth at 100 µM,HT-29 [8],31%
same,inhibition of growth at 100 µM,A-431 [9],31%
same,inhibition of growth at 100 µM,MCF7 [10],31%
same,GI50,[11],34 µM
same,inhibition of growth at 100 µM,[12],31%
same,GI50,[13],37 µM
same,inhibition of growth at 100 µM,[14],31%
same,GI50,HT-29 [15],36 µM
same,GI50,[16],43 µM
same,inhibition of growth at 100 µM,[17],31%
same,inhibition of growth at 100 µM,DU-145 [18],31%
same,inhibition of growth at 100 µM,SW480 [19],31%
same,GI50,[20],38 µM
same,GI50,[21],48 µM
same,GI50,DU-145 [22],61 µM
same,inhibition of growth at 100 µM,A2780 [23],31%
same,GI50,MCF7 [24],27 µM
same,inhibition of growth at 100 µM,[25],31%
same,GI50,A-431 [26],52 µM
same,inhibition of growth at 100 µM,[27],31%
same,GI50,SW480 [28],34 µM
same,GI50,A2780 [29],35 µM
N#C/C(=C\c1ccc(Cl)c(Cl)c1)C(=O)c1c[nH]c2ccccc12,growth inhibition (GI),SMA,inactive
same,growth inhibition (GI),NCI-H460,inactive
same,inhibition of growth at 25 µM,SW480 [1],33%
same,growth inhibition (GI),A-431 [2],inactive
same,growth inhibition (GI),SJ-G2,inactive
same,growth inhibition (GI),DU-145 [3],inactive
same,growth inhibition (GI),HT-29 [4],inactive
same,growth inhibition (GI),MIA,inactive
same,inhibition of growth at 25 µM,MCF7 [5],42%
same,inhibition of growth at 25 µM,"A2780 [6]; A2780, 72 h, read-out: GI",32%
same,inhibition of growth at 25 µM,[7],33%
N#C/C(=C\c1ccc(O)cc1)C(=O)NCc1ccc(Cl)c(Cl)c1,growth inhibition (GI),SMA,inactive
same,growth inhibition (GI),NCI-H460,inactive
same,growth inhibition (GI),SW480 [1],inactive
same,growth inhibition (GI),A-431 [2],inactive
same,growth inhibition (GI),SJ-G2,inactive
same,growth inhibition (GI),DU-145 [3],inactive
same,growth inhibition (GI),HT-29 [4],inactive
same,growth inhibition (GI),MIA,inactive
same,growth inhibition (GI),MCF7 [5],inactive
same,growth inhibition (GI),A2780 [6],inactive
same,growth inhibition (GI),BE(2)-C,inactive
Cc1ccc(/C=C(\C#N)C(=O)NCc2ccc(Cl)c(Cl)c2)cc1,growth inhibition (GI),SMA,inactive
same,growth inhibition (GI),NCI-H460,inactive
same,growth inhibition (GI),SW480 [1],inactive
same,growth inhibition (GI),A-431 [2],inactive
same,growth inhibition (GI),SJ-G2,inactive
same,growth inhibition (GI),DU-145 [3],inactive
same,growth inhibition (GI),HT-29 [4],inactive
same,growth inhibition (GI),MIA,inactive
same,growth inhibition (GI),MCF7 [5],inactive
same,growth inhibition (GI),A2780 [6],inactive
same,growth inhibition (GI),BE(2)-C,inactive
COc1ccc(CNC(=O)/C(C#N)=C/c2cc3ccccc3o2)cc1,growth inhibition (GI),SMA,inactive
same,growth inhibition (GI),NCI-H460,inactive
same,growth inhibition (GI),SW480 [1],inactive
same,growth inhibition (GI),A-431 [2],inactive
same,growth inhibition (GI),SJ-G2,inactive
same,growth inhibition (GI),DU-145 [3],inactive
same,growth inhibition (GI),HT-29 [4],inactive
same,inhibition of growth at 25 µM,[30],34%
same,inhibition of growth at 25 µM,MCF7 [5],40%
same,growth inhibition (GI),A2780 [6],inactive
same,growth inhibition (GI),BE(2)-C,inactive
COc1ccc(/C=C(\C#N)C(=O)NCc2ccc(OC)cc2)cc1,growth inhibition (GI),SMA,inactive
same,growth inhibition (GI),NCI-H460,inactive
same,growth inhibition (GI),SW480 [1],inactive
same,growth inhibition (GI),A-431 [2],inactive
same,growth inhibition (GI),SJ-G2,inactive
same,growth inhibition (GI),DU-145 [3],inactive
same,growth inhibition (GI),HT-29 [4],inactive
same,growth inhibition (GI),MIA,inactive
same,growth inhibition (GI),MCF7 [5],inactive
same,growth inhibition (GI),A2780 [6],inactive
same,growth inhibition (GI),BE(2)-C,inactive
N#C/C(=C\c1ccc(C(F)(F)F)cc1)C(=O)c1c[nH]c2ccccc12,growth inhibition (GI),SMA,inactive
same,growth inhibition (GI),NCI-H460,inactive
same,growth inhibition (GI),SW480 [1],inactive
same,growth inhibition (GI),A-431 [2],inactive
same,growth inhibition (GI),SJ-G2,inactive
same,growth inhibition (GI),DU-145 [3],inactive
same,growth inhibition (GI),HT-29 [4],inactive
same,growth inhibition (GI),MIA,inactive
same,growth inhibition (GI),MCF7 [5],inactive
same,growth inhibition (GI),A2780 [6],inactive
same,growth inhibition (GI),BE(2)-C,inactive
COc1ccc(CNC(=O)/C(C#N)=C/c2ccc(CO)o2)cc1,growth inhibition (GI),SMA,inactive
same,growth inhibition (GI),NCI-H460,inactive
same,growth inhibition (GI),SW480 [1],inactive
same,growth inhibition (GI),A-431 [2],inactive
same,growth inhibition (GI),SJ-G2,inactive
same,growth inhibition (GI),DU-145 [3],inactive
same,growth inhibition (GI),HT-29 [4],inactive
same,growth inhibition (GI),MIA,inactive
same,growth inhibition (GI),MCF7 [5],inactive
same,growth inhibition (GI),A2780 [6],inactive
same,growth inhibition (GI),BE(2)-C,inactive
N#C/C(=C\c1ccc(Cl)cc1)C(=O)c1c[nH]c2ccccc12,growth inhibition (GI),SMA,inactive
same,growth inhibition (GI),NCI-H460,inactive
same,growth inhibition (GI),SW480 [1],inactive
same,growth inhibition (GI),A-431 [2],inactive
same,growth inhibition (GI),SJ-G2,inactive
same,growth inhibition (GI),DU-145 [3],inactive
same,growth inhibition (GI),HT-29 [4],inactive
same,growth inhibition (GI),MIA,inactive
same,growth inhibition (GI),MCF7 [5],inactive
same,growth inhibition (GI),A2780 [6],inactive
same,growth inhibition (GI),BE(2)-C,inactive
